Assay outcomes (PubChem)
An excerpt weighted towards active compounds, which were near 1.3% of everything screened.
CASP6 VEID inh: blocks human caspase-6 cleavage activity | inhibition, % at 12.5 µM | AID 686996 | purified caspase-6, Z-VEID-R110 cleavage fluorescence | 0.53% of 350,000 active;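 active = mean inhibition across replicates at least about 35%, with every replicate also reaching that limit, limit read from the data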;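 note: 0% = median of neutral control wells and 100% = no fluorescence left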
Xi reactivation: activators of X-chromosome reactivation in mouse fibroblasts; activation, % at 7.58 µM; 0.055% of 360,000 active; XiGFP mouse fibroblasts, % GFP-positive cells imaging, 3 d; cells co-treated with 5-aza-dC sensitizer; scaled so ellipticine positive control = 100%; AID 743238;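 active = mean normalized replicate activation at least 10% and every replicate at or above 10%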;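 note: 0% = median of on-plate neutral control wells and 100% = ellipticine 6 µM median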
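System: 68-5-11 XiGFP fibroblast line; Timing: 3 days compound exposure; Compound dosing: one concentration, pinned; Benchmarks: positive control ellipticine, 6 µM final; Buffer or medium: DMEM containing 5-aza-dC.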
RAD52 inh: blocks human RAD52 DNA annealing; recombinant RAD52 DNA annealing, FRET fluorescence; inhibition, % at 18.7 µM; 0.46% of 360,000 active; AID 651710;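 active = every replicate showing at least 50% inhibition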
Target sequence (P43351 whole entry, looked up): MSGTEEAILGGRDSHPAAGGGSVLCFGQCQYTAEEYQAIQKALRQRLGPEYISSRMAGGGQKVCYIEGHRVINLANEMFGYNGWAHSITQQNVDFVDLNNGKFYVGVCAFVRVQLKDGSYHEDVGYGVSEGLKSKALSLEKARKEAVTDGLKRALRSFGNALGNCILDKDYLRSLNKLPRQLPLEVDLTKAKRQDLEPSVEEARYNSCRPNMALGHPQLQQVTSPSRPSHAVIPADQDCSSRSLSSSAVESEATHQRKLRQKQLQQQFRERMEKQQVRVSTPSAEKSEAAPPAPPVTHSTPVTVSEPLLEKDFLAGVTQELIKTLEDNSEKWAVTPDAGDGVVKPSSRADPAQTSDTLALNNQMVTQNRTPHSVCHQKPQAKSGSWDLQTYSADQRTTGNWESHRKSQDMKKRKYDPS
RAD54 branch: inhibitors of human RAD54 branch migration | Q92698 | RAD54 Holliday junction branch migration, FAM/BHQ fluorescence | inhibition, % at 10.4 µM | 0.14% of 360,000 active;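 active = mean normalized replicate activity at least 40 and at least half of replicates scoring 40 or more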;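 note: 0% = median of neutral control wells and 100% = median of positive control wells; inhibitors cause a drop in the FAM fluorescence signal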
AF4-AF9 inh: inhibitors of human MLL-AF4/AF9 interaction | P42568 | AlphaScreen, biotin-AF4 peptide binding to FLAG-AF9 | inhibition, % at 10 µM | 0.47% of 350,000 active | AID 651704;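 active = every replicate reaching a set inhibition limit, whatever the replicate mean, cut at about 25% in these data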;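 note: 0% = plate neutral control median and 100% = total signal loss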
S100A4 MyoIIA: blocks human S100A4 binding to myosin IIA peptide; S100A4/TAMRA-MyoIIA peptide fluorescence polarization; P26447; 0.14% of 360,000 active; inhibition, % at 10.7 µM; AID 652163;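 active = mean inhibition of at least 70% across replicates, with every replicate also reaching that level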
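Assay system: human S100A4 monomer with TAMRA-labelled myosin IIA peptide / Buffer or medium: Calcium-containing HEPES buffer, pH 7.2 / Reagent: TAMRA-labelled myosin IIA heavy-chain peptide probe, 5 nM / Compound: one dose per compound / Timing: polarization read 5 min after assay mix addition, stable 5–60 min / Benchmarks: neutral control DMSO, positive control TFP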
* = called active by the depositor; nt = not tested or not shown.

SMILES	CASP6 VEID inh	Xi reactivation	RAD52 inh	RAD54 branch	AF4-AF9 inh	S100A4 MyoIIA
CCCNC(=O)N1CC2(CN(Cc3ccc(OC)cc3)C2)c2c(n(C)c3cc(OC)ccc23)[C@H]1CO	nt	0.2	nt	nt	35.7*	nt
COC(=O)C[C@@H]1C[C@H]2c3cc(NS(=O)(=O)c4ccc(F)cc4)ccc3O[C@H]2[C@@H](CO)O1	1.5	-0.1	9.1	2.7	3.5	3.8
C[C@@H]1CN([C@@H](C)CO)C(=O)c2cccc(NC(=O)C3CC3)c2O[C@H]1CN(C)C(=O)Nc1ccc2c(c1)OCO2	2.6	0.2	7.1	1.6	-13.7	8.7
O=C(NC1CCC1)[C@H]1[C@H](CO)[C@H]2Cn3c(ccc(-c4ccccc4F)c3=O)[C@H]2N1Cc1ccccn1	1.6	1.1	-11.5	nt	-0.4	-3.8
CCN=c1scc(C)n1/N=C/c1ccc(O)c(O)c1O	nt	nt	nt	7.9	nt	nt
CCN(CC)c1ccc2nc3ccccc3[n+](CC)c2c1	nt	nt	nt	54.0*	nt	nt
CC(C)(O)c1[nH]c2ccc(C(F)(F)F)cc2c1C(C)(C)O	-2.1	0.0	-25.3	0.3	-7.5	-6.0
O=C(CCc1ccccc1Cl)NC1CCCN(c2ccc(C(F)(F)F)cn2)C1 (stereo not given)	-1.8	0.2	-10.1	-6.5	-7.7	178.9*
Fc1ccccc1C1c2[nH]c3ccccc3c2CCN1Cc1cccn1-c1ncccn1 (stereo not given)	-3.4	0.1	-17.0	nt	26.7*	-7.6
C[C@H]1CCCCO[C@H](CN(C)Cc2ccc(C(F)(F)F)cc2)[C@@H](C)CN([C@@H](C)CO)C(=O)c2cc(N(C)C)ccc2O1	6.4	-1.1	18.5	3.8	32.7*	10.4
C[C@@H]1CN([C@@H](C)CO)C(=O)c2cc(C#Cc3ccccc3F)cnc2O[C@@H]1CN(C)S(=O)(=O)c1ccccc1F	2.1	0.3	-6.9	3.1	1.9	-4.2
COc1ccccc1NC(=O)N[C@H]1CC[C@H](CC(=O)N[C@H](C)c2ccccc2)O[C@H]1CO	-1.0	0.0	-0.6	4.3	-0.1	-2.6
CC(=O)c1cccc(-c2cnc3c(NC=O)cc(-c4ccc(F)cc4)cn23)c1	4.2	0.0	-40.8	1.0	-5.9	-1.2
COCOc1ccc(-c2cc(=O)c3c(OCOC)cc(OCOC)cc3o2)cc1	nt	nt	nt	-0.1	nt	nt
CCN(CC)c1ccc(NC(=O)CSc2ccsc2[N+](=O)[O-])c(C)c1	nt	0.2	nt	nt	nt	nt
O=C(C1CCN(c2ccc(N3CCOCC3)nn2)CC1)N1CCc2ccccc2C1	55.9*	nt	-7.7	0.7	7.6	-0.3
COCCNc1c2c(nc3ccccc13)CCC2	7.3	0.3	-14.7	5.7	2.8	-8.0
COc1ccc(CNC(=O)CCS(=O)(=O)c2ccc(Br)cc2)cc1	57.3*	0.0	-7.0	-0.7	-3.4	-5.1
CC(CC(=O)Nc1ccc2c(c1)c(=O)n(C)n2-c1cccs1)c1ccccc1 (stereo not given)	36.7*	0.1	-17.9	3.9	-3.4	7.4
Cc1cc(N=Nc2ccc(C)c(N=Nc3cc(C)c(N)cc3N)c2)c(N)cc1N	-22.0	0.2	79.8*	100.6*	63.0*	-2.0
NC(Cc1ccc(C(F)(F)F)cc1)c1csc(Nc2cc(Oc3ccccc3)ncn2)n1 (stereo not given)	-1.1	0.0	-68.2	0.2	1.7	-5.1
C[C@@H]1CCCCO[C@H](CN(C)C(=O)NC2CCCCC2)[C@@H](C)CN([C@@H](C)CO)C(=O)c2cc(NC(=O)Nc3ccc(C(F)(F)F)cc3)ccc2O1	-1.0	0.1	-20.7	4.7	3.2	142.6*
O=C(C[C@H]1CC[C@H]2[C@@H](COC[C@H](O)CN2S(=O)(=O)c2ccccc2)O1)NCC1CCCCC1	-0.2	0.0	82.8*	-1.4	33.4*	-11.9
CN(C)CC(=O)N1CCCCN2[C@H](C1)[C@@H](c1ccc(/C=C/c3ccccc3)cc1)[C@@H]2CO	1.2	0.1	58.1*	25.3	1.2	-2.4
